Measured values reported in ChEMBL document CHEMBL3585302, “Synthesis and antibacterial activities of cadiolides A, B and C and analogues” (Bioorg Med Chem, 2015).
Active and inactive are the calls of the source. The rule behind the calls is not given here.

What was measured:
[1] = Cytotoxicity against human neutrophils assessed as reduction in cell viability at 100 uM incubated for 24 hrs by MTT assay; assay type: cell-based; settings: neutrophil
In short: (§1)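 Neutrophils from buffy coats of healthy donors were isolated by Ficoll-Hypaque gradient and seeded at 2 x 10⁵ cells/mL in supplemented RPMI. Exposed to 30 or 100 µM for 24 h at 37 °C, then MTT (2 mg/mL in PBS) added for 3 h. Formazan dissolved in DMSO and read at 560 and 630 nm. Mean ± SEM of n=6-9 independent experiments, compared against vehicle.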

[2] = Selectivity index, ratio of cytotoxicity against human neutrophils by MTT assay to antibacterial IC50 against Escherichia coli CECT 405; assay type: toxicity; settings: read-out: Selectivity Index
[3] = Selectivity index, ratio of cytotoxicity against human neutrophils by annexin V-FITC and propidium iodide staining based cytofluorometry to antibacterial IC50 against Escherichia coli CECT 405; assay type: toxicity; settings: read-out: Selectivity Index
[4] = Selectivity index, ratio of cytotoxicity against human neutrophils by annexin V-FITC and propidium iodide staining based cytofluorometry to antibacterial IC50 against Enterococcus faecalis CECT 481; assay type: toxicity; settings: read-out: Selectivity Index
Staphylococcus aureus [5] = assay: Antibacterial activity against Staphylococcus aureus CECT 86 assessed as inhibition of microbial growth incubated for 18 hrs by 2-fold microtiter broth dilution method; assay type: functional, organism-based; settings: CECT 86, 18 h
In short: (§2)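 Compounds in DMSO, ten 2-fold serial dilutions (125 down to 0.24 µg/mL tested). Bacteria at OD620 = 0.001 in Nutrient Broth mixed 1:1 with dilutions. Incubated overnight (18 h) at 28°C or 37°C according to strain. Growth read turbidimetrically at OD620. MIC is the lowest concentration giving complete growth inhibition. Triplicate runs. Tetracycline as reference.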

[6] = Selectivity index, ratio of cytotoxicity against human neutrophils by annexin V-FITC and propidium iodide staining based cytofluorometry to antibacterial IC50 against Staphylococcus aureus CECT 86; assay type: toxicity; settings: read-out: Selectivity Index
[7] = Toxicity in human neutrophils assessed as induction of necrosis at 100 uM incubated for 24 hrs by annexin V-FITC and propidium iodide staining based cytofluorometry; assay type: cell-based; settings: neutrophil
In short: (§3)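 Freshly isolated donor neutrophils (2 x 10⁶ cells/mL stock, diluted into supplemented RPMI) cultured 24 h with 30 or 100 µM. Stained with annexin V-FITC/propidium iodide; 1 x 10⁴ cells analysed by flow cytometry. Gating: annexin V+/PI− apoptotic, V+/PI+ late apoptotic/necrotic, V−/PI− viable. Mean ± SEM, n=3, compared against vehicle.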

[8] = tested on: Pectobacterium carotovorum; assay: Antibacterial activity against Erwinia carotovora CECT 225 assessed as inhibition of microbial growth incubated for 18 hrs by 2-fold microtiter broth dilution method; assay type: functional, organism-based; settings: CECT 225, 18 h; in short: as §2
[9] = Toxicity in human neutrophils assessed as cell survival at 30 uM incubated for 24 hrs by annexin V-FITC and propidium iodide staining based cytofluorometry; settings: neutrophil; in short: as §3
[10] = Selectivity index, ratio of cytotoxicity against human neutrophils by MTT assay to antibacterial IC50 against Enterococcus faecalis CECT 481; assay type: toxicity; settings: read-out: Selectivity Index
[11] = Selectivity index, ratio of cytotoxicity against human neutrophils by MTT assay to antibacterial IC50 against Salmonella typhi CECT 409; assay type: toxicity; settings: read-out: Selectivity Index
Escherichia coli [12] = assay: Antibacterial activity against Escherichia coli CECT 405 assessed as inhibition of microbial growth incubated for 18 hrs by 2-fold microtiter broth dilution method; assay type: functional, organism-based; settings: CECT 405, 18 h; in short: as §2
Escherichia coli [13] = assay: Antibacterial activity against Escherichia coli CECT 100 assessed as inhibition of microbial growth incubated for 18 hrs by 2-fold microtiter broth dilution method; assay type: functional, organism-based; settings: CECT 100, 18 h; in short: as §2
Salmonella typhi [14] = assay: Antibacterial activity against Salmonella typhi CECT 409 assessed as inhibition of microbial growth incubated for 18 hrs by 2-fold microtiter broth dilution method; assay type: functional, organism-based, Salmonella enterica subsp. enterica serovar Typhi; settings: Salmonella enterica, CECT 409, 18 h
In short: (§4)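 Compounds in DMSO, ten 2-fold serial dilutions (125 down to 0.24 µg/mL), mixed 1:1 with bacteria in Nutrient Broth at OD620 = 0.001. Incubated overnight (18 h) at 28 or 37 °C depending on strain. Growth read turbidimetrically at OD620; MIC is the lowest concentration completely inhibiting growth, per CLSI. Triplicate runs; tetracycline reference.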

[15] = Selectivity index, ratio of cytotoxicity against human neutrophils by MTT assay to antibacterial IC50 against Staphylococcus aureus CECT 86; assay type: toxicity; settings: read-out: Selectivity Index
[16] = Cytotoxicity against human neutrophils assessed as reduction in cell viability at 30 uM incubated for 24 hrs by MTT assay; assay type: cell-based; settings: neutrophil; in short: as §1
Bacillus subtilis [17] = assay: Antibacterial activity against Bacillus subtilis CECT 35 assessed as inhibition of microbial growth incubated for 18 hrs by 2-fold microtiter broth dilution method; assay type: functional, organism-based; settings: CECT 35, 18 h; in short: as §2
[18] = Toxicity in human neutrophils assessed as induction of apoptosis at 30 and 100 uM incubated for 24 hrs by annexin V-FITC and propidium iodide staining based cytofluorometry; assay type: cell-based; settings: neutrophil; in short: as §3
Enterococcus faecalis [19] = assay: Antibacterial activity against Enterococcus faecalis CECT 481 assessed as inhibition of microbial growth incubated for 18 hrs by 2-fold microtiter broth dilution method; assay type: functional, organism-based; settings: CECT 481, 18 h; in short: as §2
[20] = Selectivity index, ratio of cytotoxicity against human neutrophils by annexin V-FITC and propidium iodide staining based cytofluorometry to antibacterial IC50 against Salmonella typhi CECT 409; assay type: toxicity; settings: read-out: Selectivity Index
Bacillus cereus [21] = assay: Antibacterial activity against Bacillus cereus CECT 148 assessed as inhibition of microbial growth incubated for 18 hrs by 2-fold microtiter broth dilution method; assay type: functional, organism-based; settings: CECT 148, 18 h; in short: as §2
Bacillus cereus [22] = assay: Antibacterial activity against Bacillus cereus CECT 148 assessed as inhibition of microbial growth at 125 ug/ml incubated for 18 hrs by 2-fold microtiter broth dilution method; assay type: functional, organism-based; in short: as §2
Escherichia coli [23] = assay: Antibacterial activity against Escherichia coli CECT 405 assessed as inhibition of microbial growth at 125 ug/ml incubated for 18 hrs by 2-fold microtiter broth dilution method; assay type: functional, organism-based; in short: as §2
Salmonella typhi [24] = assay: Antibacterial activity against Salmonella typhi CECT 409 assessed as inhibition of microbial growth at 125 ug/ml incubated for 18 hrs by 2-fold microtiter broth dilution method; assay type: functional, organism-based; settings: Salmonella enterica subsp. enterica serovar Typhi; in short: as §4
Enterococcus faecalis [25] = assay: Antibacterial activity against Enterococcus faecalis CECT 481 assessed as inhibition of microbial growth at 125 ug/ml incubated for 18 hrs by 2-fold microtiter broth dilution method; assay type: functional, organism-based; in short: as §2
Staphylococcus aureus [26] = assay: Antibacterial activity against Staphylococcus aureus CECT 86 assessed as inhibition of microbial growth at 125 ug/ml incubated for 18 hrs by 2-fold microtiter broth dilution method; assay type: functional, organism-based; in short: as §2
Bacillus subtilis [27] = assay: Antibacterial activity against Bacillus subtilis CECT 35 assessed as inhibition of microbial growth at 125 ug/ml incubated for 18 hrs by 2-fold microtiter broth dilution method; assay type: functional, organism-based; in short: as §2
Escherichia coli [28] = assay: Antibacterial activity against Escherichia coli CECT 100 assessed as inhibition of microbial growth at 125 ug/ml incubated for 18 hrs by 2-fold microtiter broth dilution method; assay type: functional, organism-based; in short: as §2
[29] = tested on: Pectobacterium carotovorum; assay: Antibacterial activity against Erwinia carotovora CECT 225 assessed as inhibition of microbial growth at 125 ug/ml incubated for 18 hrs by 2-fold microtiter broth dilution method; assay type: functional, organism-based; in short: as §2

| Structure (SMILES) | Activity [1] | selectivity ratio [2] | selectivity ratio [3] | selectivity ratio [4] | IC50 (Staphylococcus aureus [5]) | MIC (Staphylococcus aureus [5]) | selectivity ratio [6] | Activity [7] | MIC [8] | Activity [9] | selectivity ratio [10] | selectivity ratio [11] | growth inhibition (GI) (Bacillus cereus [22]) | growth inhibition (GI) (Escherichia coli [23]) | growth inhibition (GI) (Salmonella typhi [24]) | growth inhibition (GI) (Enterococcus faecalis [25]) | growth inhibition (GI) (Staphylococcus aureus [26]) | growth inhibition (GI) (Bacillus subtilis [27]) | growth inhibition (GI) (Escherichia coli [28]) | growth inhibition (GI) [29] | also measured |
| --- | --- | --- | --- | --- | --- | --- | --- | --- | --- | --- | --- | --- | --- | --- | --- | --- | --- | --- | --- | --- | --- |
| O=C1O/C(=C\c2ccc(O)c(Br)c2)C(c2cc(Br)c(O)c(Br)c2)=C1C(=O)c1ccc(O)c(Br)c1 | Toxic | 5 | 5 | 5 | 2720 nM | 1.95 µg/mL | 5 | 36% | 125 µg/mL | Non-toxic | 5 | 5 | – | – | – | – | – | – | – | – | IC50 (Escherichia coli [12]): 2720 nM; MIC (Escherichia coli [12]): 1.95 µg/mL; IC50 (Escherichia coli [13]): > 175 µM; MIC (Escherichia coli [13]): > 125 µg/mL; IC50 (Salmonella typhi [14]): 2720 nM; MIC (Salmonella typhi [14]): 1.95 µg/mL; selectivity ratio [15]: 5; Activity [16]: Non-toxic; MIC (Bacillus subtilis [17]): 125 µg/mL; Activity [18]: Non-toxic; IC50 (Enterococcus faecalis [19]): 2720 nM; MIC (Enterococcus faecalis [19]): 1.95 µg/mL; selectivity ratio [20]: 5; IC50 (Bacillus cereus [21]): 2720 nM; MIC (Bacillus cereus [21]): 1.95 µg/mL |
| O=C1O/C(=C\c2ccc(O)c(Br)c2)C(c2ccc(O)c(Br)c2)=C1C(=O)c1ccc(O)c(Br)c1 | Toxic | 5 | 5 | 5 | 3060 nM | 1.95 µg/mL | 5 | 98% | 125 µg/mL | Non-toxic | 5 | 5 | – | – | – | – | – | – | – | – | IC50 (Escherichia coli [12]): 3060 nM; MIC (Escherichia coli [12]): 1.95 µg/mL; IC50 (Escherichia coli [13]): > 196 µM; MIC (Escherichia coli [13]): > 125 µg/mL; IC50 (Salmonella typhi [14]): 3060 nM; MIC (Salmonella typhi [14]): 1.95 µg/mL; selectivity ratio [15]: 5; Activity [16]: Non-toxic; MIC (Bacillus subtilis [17]): 125 µg/mL; Activity [18]: Non-toxic; IC50 (Enterococcus faecalis [19]): 3060 nM; MIC (Enterococcus faecalis [19]): 1.95 µg/mL; selectivity ratio [20]: 5; IC50 (Bacillus cereus [21]): 3060 nM; MIC (Bacillus cereus [21]): 1.95 µg/mL |
| COc1ccc(C2=C(C(=O)c3cc(Br)c(O)c(Br)c3)C(=O)O/C2=C\c2cc(Br)c(O)c(Br)c2)cc1 | – | – | – | – | – | – | – | – | – | – | – | – | inactive | inactive | inactive | inactive | inactive | inactive | inactive | inactive | – |
| COc1ccc(C2=C(C(=O)c3ccc(O)c(Br)c3)C(=O)O/C2=C\c2ccc(O)c(Br)c2)cc1Br | – | – | – | – | – | – | – | – | – | – | – | – | inactive | inactive | inactive | inactive | inactive | inactive | inactive | inactive | – |
| COc1ccc(C2=C(C(=O)c3ccc(O)c(Br)c3)C(=O)O/C2=C\c2cc(Br)c(O)c(Br)c2)cc1Br | – | – | – | – | – | – | – | – | – | – | – | – | inactive | inactive | inactive | inactive | inactive | inactive | inactive | inactive | – |
